What was measured:
[1] = Ratio of AUC in tumor to skin of C57BL/6J mouse bearing mouse B16F0 cells at 0.37 to 1.85 MBq, iv by gamma counting method; format: ADME, organism-based; conditions: in vivo
How it was run: (§1)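 Biodistribution in B16F0-bearing C57BL/6J mice given i.v. tail-vein tracer (~0.37 MBq for 1–24 h, 1.85 MBq for 48 h). Sacrifice at 1, 3, 6, 16, 24 and 48 h, then organs dissected, weighed and γ-counted as decay-corrected % ID/g. Tumor AUC divided by each organ AUC; mean of ratios ± SEM, n = 5.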

[2] = tested on: Mus musculus; test: Biodistribution in small gastrointestinal tract of C57BL/6J mouse bearing mouse B16F0 cells at 0.37 to 1.85 MBq, iv after 48 hrs by gamma counting method; format: ADME, organism-based; conditions: in vivo
How it was run: (§2)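 Female C57BL/6J mice (5−6 weeks), s.c. inoculated on left flank with 3 × 10^5 B16F0 cells in Ca2+/Mg2+-free PBS, used 11 days later (tumors 2−12 mm). Radiotracer given via tail vein in 100 μL (~0.37 MBq for 1−24 h, 1.85 MBq for 48 h). Organs dissected, weighed, γ-counted, decay corrected. Expressed as % ID/g against injected-dose dilutions. Mean ± SEM, n = 5.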

[3] = tested on: Mus musculus; test: Biodistribution in tumor of C57BL/6J mouse bearing mouse B16F0 cells at 0.37 to 1.85 MBq, iv after 48 hrs by gamma counting method; format: ADME, organism-based; conditions: in vivo; how it was run: as §2
[4] = Ratio of AUC in tumor to thyroid gland of C57BL/6J mouse bearing mouse B16F0 cells at 0.37 to 1.85 MBq, iv by gamma counting method; format: ADME, organism-based; conditions: in vivo; how it was run: as §1
[5] = tested on: Kidney; test: Biodistribution in kidney of C57BL/6J mouse bearing mouse B16F0 cells at 0.37 to 1.85 MBq, iv after 48 hrs by gamma counting method; format: ADME, organism-based; conditions: in vivo; how it was run: as §2
[6] = tested on: Spleen; test: Biodistribution in spleen of C57BL/6J mouse bearing mouse B16F0 cells at 0.37 to 1.85 MBq, iv after 3 hrs by gamma counting method; format: ADME, organism-based; conditions: in vivo; how it was run: as §2
[7] = Stability in eyes of C57BL/6J mouse bearing mouse B16F0 cells assessed as intact parent compound level at 0.37 to 1.85 MBq, iv after 24 hrs by radio-HPLC and radio-TLC method; format: ADME, organism-based, Eye; conditions: in the assay text read “20 MBq” for “0.37 to 1.85 MBq”, read-out: Stability
How it was run: (§3)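 Tumor-bearing C57BL/6J mice were sampled 3 and 24 h after i.v. tracer. Tissue was sonicated in CH3CN/water (3:2) with cold iodo standard and KI, then centrifuged. Urine was diluted and spiked; plasma was spiked, with CH3CN precipitation for TLC. Intact fraction came from silica radio-TLC (spot matching standard Rf) and radio-HPLC with precolumn/C18 column switching.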

[8] = tested on: Mus musculus; test: Biodistribution in eyes of C57BL/6J mouse bearing mouse B16F0 cells at 0.37 to 1.85 MBq, iv after 6 hrs by gamma counting method; format: ADME, organism-based, Eye; conditions: in vivo; how it was run: as §2
[9] = tested on: Mus musculus; test: Biodistribution in thyroid gland of C57BL/6J mouse bearing mouse B16F0 cells at 0.37 to 1.85 MBq, iv after 3 hrs by gamma counting method; format: ADME, organism-based; conditions: in vivo; how it was run: as §2
[10] = tested on: Mus musculus; test: Biodistribution in thyroid gland of C57BL/6J mouse bearing mouse B16F0 cells at 0.37 to 1.85 MBq, iv after 1 hr by gamma counting method; format: ADME, organism-based; conditions: in vivo; how it was run: as §2
[11] = tested on: Mus musculus; test: Biodistribution in eyes of C57BL/6J mouse bearing mouse B16F0 cells at 0.37 to 1.85 MBq, iv after 24 hrs by gamma counting method; format: ADME, organism-based, Eye; conditions: in vivo; how it was run: as §2
[12] = tested on: Mus musculus; test: Biodistribution in small gastrointestinal tract of C57BL/6J mouse bearing mouse B16F0 cells at 0.37 to 1.85 MBq, iv after 3 hrs by gamma counting method; format: ADME, organism-based, Small intestine; conditions: in vivo; how it was run: as §2
[13] = tested on: Mus musculus; test: Biodistribution in large gastrointestinal tract of C57BL/6J mouse bearing mouse B16F0 cells at 0.37 to 1.85 MBq, iv after 6 hrs by gamma counting method; format: ADME, organism-based; conditions: in vivo; how it was run: as §2
[14] = tested on: Mus musculus; test: Biodistribution in tumor of C57BL/6J mouse bearing mouse B16F0 cells at 0.37 to 1.85 MBq, iv after 1 hr by gamma counting method; format: ADME, organism-based; conditions: in vivo; how it was run: as §2
[15] = tested on: Liver; test: Biodistribution in liver of C57BL/6J mouse bearing mouse B16F0 cells at 0.37 to 1.85 MBq, iv after 24 hrs by gamma counting method; format: ADME, organism-based; conditions: in vivo; how it was run: as §2
[16] = tested on: Mus musculus; test: Biodistribution in large gastrointestinal tract of C57BL/6J mouse bearing mouse B16F0 cells at 0.37 to 1.85 MBq, iv after 16 hrs by gamma counting method; format: ADME, organism-based, Large intestine; conditions: in vivo; how it was run: as §2
[17] = tested on: Kidney; test: Biodistribution in kidney of C57BL/6J mouse bearing mouse B16F0 cells at 0.37 to 1.85 MBq, iv after 24 hrs by gamma counting method; format: ADME, organism-based; conditions: in vivo; how it was run: as §2
[18] = tested on: Kidney; test: Biodistribution in kidney of C57BL/6J mouse bearing mouse B16F0 cells at 0.37 to 1.85 MBq, iv after 16 hrs by gamma counting method; format: ADME, organism-based; conditions: in vivo; how it was run: as §2
[19] = tested on: Mus musculus; test: Biodistribution in tumor of C57BL/6J mouse bearing mouse B16F0 cells at 0.37 to 1.85 MBq, iv after 3 hrs by gamma counting method; format: ADME, organism-based; conditions: in vivo; how it was run: as §2
[20] = tested on: Mus musculus; test: Biodistribution in thyroid gland of C57BL/6J mouse bearing mouse B16F0 cells at 0.37 to 1.85 MBq, iv after 24 hrs by gamma counting method; format: ADME, organism-based; conditions: in vivo; how it was run: as §2
[21] = tested on: Mus musculus; test: Biodistribution in thyroid gland of C57BL/6J mouse bearing mouse B16F0 cells at 0.37 to 1.85 MBq, iv after 16 hrs by gamma counting method; format: ADME, organism-based; conditions: in vivo; how it was run: as §2
[22] = Ratio of AUC in tumor to eyes of C57BL/6J mouse bearing mouse B16F0 cells at 0.37 to 1.85 MBq, iv by gamma counting method; format: ADME, organism-based; conditions: in vivo; how it was run: as §1
[23] = tested on: Spleen; test: Biodistribution in spleen of C57BL/6J mouse bearing mouse B16F0 cells at 0.37 to 1.85 MBq, iv after 24 hrs by gamma counting method; format: ADME, organism-based; conditions: in vivo; how it was run: as §2
[24] = tested on: Liver; test: Biodistribution in liver of C57BL/6J mouse bearing mouse B16F0 cells at 0.37 to 1.85 MBq, iv after 16 hrs by gamma counting method; format: ADME, organism-based; conditions: in vivo; how it was run: as §2
[25] = tested on: Spleen; test: Biodistribution in spleen of C57BL/6J mouse bearing mouse B16F0 cells at 0.37 to 1.85 MBq, iv after 6 hrs by gamma counting method; format: ADME, organism-based; conditions: in vivo; how it was run: as §2
[26] = Ratio of AUC in tumor to bone of C57BL/6J mouse bearing mouse B16F0 cells at 0.37 to 1.85 MBq, iv by gamma counting method; format: ADME, organism-based; conditions: in vivo; how it was run: as §1
[27] = Stability in eyes of C57BL/6J mouse bearing mouse B16F0 cells assessed as intact parent compound level at 0.37 to 1.85 MBq, iv after 3 hrs by radio-HPLC and radio-TLC method; format: ADME, organism-based, Eye; conditions: in the assay text read “20 MBq” for “0.37 to 1.85 MBq”, read-out: Stability; how it was run: as §3
[28] = tested on: Mus musculus; test: Biodistribution in large gastrointestinal tract of C57BL/6J mouse bearing mouse B16F0 cells at 0.37 to 1.85 MBq, iv after 48 hrs by gamma counting method; format: ADME, organism-based; conditions: in vivo; how it was run: as §2

O=C(c1ccc2c(n1)NCCC2)N1CCN(Cc2ccc([123I])cc2)CC1
Ratio [1]: 40.9 | Drug uptake [2]: 0.1 % ID/g | Drug uptake [3]: 5.6 % ID/g | Ratio [4]: 7.2 | Drug uptake [5]: 0.4 % ID/g | Drug uptake [6]: 2 % ID/g | remaining at 24 h [7]: 35% | Drug uptake [8]: 52.8 % ID/g | Drug uptake [9]: 2.7 % ID/g | Drug uptake [10]: 5.1 % ID/g | Drug uptake [11]: 30.8 % ID/g | Drug uptake [12]: 63.8 % ID/g | Drug uptake [13]: 87.1 % ID/g | Drug uptake [14]: 19.2 % ID/g | Drug uptake [15]: 0.8 % ID/g | Drug uptake [16]: 2.3 % ID/g | Drug uptake [17]: 1 % ID/g | Drug uptake [18]: 1.2 % ID/g | Drug uptake [19]: 32.1 % ID/g | Drug uptake [20]: 2 % ID/g | Drug uptake [21]: 2.5 % ID/g | Ratio [22]: 0.52 | Drug uptake [23]: 0.2 % ID/g | Drug uptake [24]: 0.9 % ID/g | Drug uptake [25]: 1 % ID/g | Ratio [26]: 65.5 | remaining at 3 h [27]: 60% | Drug uptake [28]: 0.2 % ID/g

O=C(CN1Cc2ccccc2C1=O)NC1CCN(Cc2ccc([123I])cc2)CC1
Ratio [1]: 24.4 | Drug uptake [2]: 0.3 % ID/g | Drug uptake [3]: 13.2 % ID/g | Ratio [4]: 5.8 | Drug uptake [5]: 0.3 % ID/g | Drug uptake [6]: 7.6 % ID/g | remaining at 24 h [7]: 80% | Drug uptake [8]: 28.1 % ID/g | Drug uptake [9]: 3.4 % ID/g | Drug uptake [10]: 3.4 % ID/g | Drug uptake [11]: 41.4 % ID/g | Drug uptake [12]: 12 % ID/g | Drug uptake [13]: 17.6 % ID/g | Drug uptake [14]: 6.2 % ID/g | Drug uptake [15]: 7.8 % ID/g | Drug uptake [16]: 8.1 % ID/g | Drug uptake [17]: 1.9 % ID/g | Drug uptake [18]: 1.8 % ID/g | Drug uptake [19]: 11.6 % ID/g | Drug uptake [20]: 2.6 % ID/g | Drug uptake [21]: 2.3 % ID/g | Ratio [22]: 0.44 | Drug uptake [23]: 1.2 % ID/g | Drug uptake [24]: 7.1 % ID/g | Drug uptake [25]: 3.6 % ID/g | Ratio [26]: 65.8 | remaining at 3 h [27]: 90% | Drug uptake [28]: 0.6 % ID/g

O=C(CN1Cc2ccccc2C1=O)N1C[C@H]2CN(Cc3ccc([123I])cc3)C[C@H]2C1
Ratio [1]: 23.1 | Drug uptake [2]: 0.1 % ID/g | Drug uptake [3]: 5 % ID/g | Ratio [4]: 6 | Drug uptake [5]: 0.2 % ID/g | Drug uptake [6]: 0.5 % ID/g | remaining at 24 h [7]: 80% | Drug uptake [8]: 21.8 % ID/g | Drug uptake [9]: 1.5 % ID/g | Drug uptake [10]: 1.9 % ID/g | Drug uptake [11]: 18.4 % ID/g | Drug uptake [12]: 15.2 % ID/g | Drug uptake [13]: 23.1 % ID/g | Drug uptake [14]: 10.3 % ID/g | Drug uptake [15]: 0.4 % ID/g | Drug uptake [16]: 1.4 % ID/g | Drug uptake [17]: 0.5 % ID/g | Drug uptake [18]: 1 % ID/g | Drug uptake [19]: 10.8 % ID/g | Drug uptake [20]: 1 % ID/g | Drug uptake [21]: 1 % ID/g | Ratio [22]: 0.42 | Drug uptake [23]: 0.05 % ID/g | Drug uptake [24]: 0.7 % ID/g | Drug uptake [25]: 0.4 % ID/g | Ratio [26]: 25 | remaining at 3 h [27]: 90% | Drug uptake [28]: 0.1 % ID/g

O=C(c1ccc2cccnc2n1)N1CCN(Cc2ccc([123I])cc2)CC1
Ratio [1]: 45.3 | Drug uptake [2]: 0.2 % ID/g | Drug uptake [3]: 13.1 % ID/g | Ratio [4]: 5 | Drug uptake [5]: 0.5 % ID/g | Drug uptake [6]: 2.3 % ID/g | remaining at 24 h [7]: 35% | Drug uptake [8]: 37.2 % ID/g | Drug uptake [9]: 2.2 % ID/g | Drug uptake [10]: 2.3 % ID/g | Drug uptake [11]: 35.1 % ID/g | Drug uptake [12]: 14.1 % ID/g | Drug uptake [13]: 18.6 % ID/g | Drug uptake [14]: 17.1 % ID/g | Drug uptake [15]: 1.8 % ID/g | Drug uptake [16]: 1.8 % ID/g | Drug uptake [17]: 1.4 % ID/g | Drug uptake [18]: 1.6 % ID/g | Drug uptake [19]: 20 % ID/g | Drug uptake [20]: 2.9 % ID/g | Drug uptake [21]: 1.6 % ID/g | Ratio [22]: 0.47 | Drug uptake [23]: 0.5 % ID/g | Drug uptake [24]: 2.4 % ID/g | Drug uptake [25]: 2.1 % ID/g | Ratio [26]: 44 | remaining at 3 h [27]: 60% | Drug uptake [28]: 0.3 % ID/g

Source: ChEMBL document CHEMBL3588831, “Synthesis and in Vivo Evaluation of [123I]Melanin-Targeted Agents” (J Med Chem, 2015)
